Reference: ChEMBL document CHEMBL1129360, “Carbocyclic nucleosides as inhibitors of human tumor necrosis factor-alpha production: effects of the stereoisomers of (3-hydroxycyclopentyl)adenines” (J Med Chem, 1996)

Key:
Mus musculus [1] = experiment: D-galactosamine sensitized mice were given 3 times the LD100 dose of LPS (100 mg/kg IP in PBS); format: functional
Method in brief: (§1)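 Female CF1 mice were fasted overnight, then given compound at 100 mg/kg ip in PBS 1 h before an ip challenge of D-galactosamine (20 mg) plus S. enteritidis LPS (15-250 ng). The LPS LD100 was set for each shipment of mice, and the challenge was at LD100 or 3× LD100. Mice were refed after challenge and survival was scored at 8 h. PBS vehicle served as control.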

Homo sapiens [2] = species on record: Homo sapiens; experiment: in vitro inhibitory activity was measured against interleukin-6 (IL-6) production; format: functional, organism-based
Method in brief: (§2)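 Human peripheral blood mononuclear cells from normal volunteers were separated by density gradient. Adherent monocyte/macrophages were kept after 1 h and lifted with RPMI-1640/0.2% EDTA/5% FCS. Compounds in PBS (0.16, 0.8, 4.0, 20.0, 100 µM) were added to the cells 15 min before LPS. Cells were incubated 18 h at 37 °C, 5% CO2. Supernatant TNF-α, IL-1β and IL-6 were measured by specific ELISA, giving IC50.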

Homo sapiens [3] = species on record: Homo sapiens; experiment: In vitro inhibitory activity was measured against tumor necrosis factor-alpha production; format: functional; method in brief: as §2
Homo sapiens [4] = species on record: Homo sapiens; experiment: in vitro inhibitory activity was measured against interleukin-1-beta (IL1-beta) production; format: functional; method in brief: as §2
Mus musculus [5] = experiment: Protective effects against lethal injections of D-galactosamine sensitized Lipopolysaccharide challenged (LD100) CF1 mice (100 mg/kg IP in PBS); format: functional; method in brief: as §1

| Structure (SMILES) | Survival (Mus musculus [1]) [%] | IC50 (Homo sapiens [2]) [µM] | IC50 (Homo sapiens [3]) [µM] | IC50 (Homo sapiens [4]) [µM] | Survival (Mus musculus [5]) [%] |
| --- | --- | --- | --- | --- | --- |
| Nc1ncnc2c1ncn2[C@@H]1O[C@H](CO)[C@@H](O)[C@H]1O [ADENOSINE] | 0 | > 100 | 6 | > 100 | 0 |
| CC(=O)CCCCn1c(=O)c2c(ncn2C)n(C)c1=O [PENTOXIFYLLINE] | 0 | > 100 | 33 | > 100 | 66 |
| Nc1ncnc2c1ncn2[C@@H]1CC[C@@H](O)C1 | 100 | > 100 | 9 | 76 | 100 |
| Nc1ncnc2c1ncn2[C@H]1CC[C@@H](O)C1 | 0 | > 100 | 40 | > 100 | 88 |
| Nc1ncnc2c1ncn2[C@@H]1CC[C@H](O)C1 | 0 | > 100 | 18 | > 100 | 50 |
| Nc1ncnc2c1ncn2[C@H]1CC[C@H](O)C1 | 0 | > 100 | 16 | > 100 | 63 |
